The results in this text go back to ChEMBL document CHEMBL1123985, “Oral absorption of cephalosporin antibiotics. 1. Synthesis, biological properties, and oral bioavailability of 7-(arylacetamido)-3-chloro cephalosporins in animals” (J Med Chem, 1988).

In brackets after ≈: the same amount, converted by molar mass.

A short description of series [1]: Area under plasma concentration vs time curve observed in Rhesus monkeys after, iv administration of single 30 mg/kg dose. In kind it is ADME, organism-based, Macaca mulatta. Further details: dose 30 mg/kg, route intravenous. To be noted: rhesus monkey. An outline of the steps: (§1)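 Rhesus monkeys, adult males, six animals per compound, each given drug orally and iv; fasted overnight. Single 30 mg/kg solution doses, by nasogastric tube (in water) or saphenous vein (in isotonic lactated Ringer). Plasma sampled at intervals, frozen at -70 °C, antibacterial activity by microbiological assay. AUC in μg min/mL; oral bioavailability from oral vs iv AUC.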

Series [2] is described as follows: Area under plasma concentration vs time curve observed in Rhesus monkeys after oral administration of single 30 mg/kg dose. It is filed as ADME, organism-based, Macaca mulatta. Further details: dose 30 mg/kg, route oral. As to conditions: rhesus monkey. An outline of the steps: as §1
Series [3] has as its system Canis familiaris. Kind of series: Area under plasma concentration vs time curve observed in female mongrel dogs after, iv administration of single 15 mg/kg dose. It is filed as ADME, organism-based, Canis lupus familiaris. Details: dose 15 mg/kg, route intravenous. To be noted: dog, in vivo. An outline of the steps:
(§2)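 Six female mongrel dogs (14-23 kg) fasted overnight, bladder catheterized; single 15 mg/kg solution doses by stomach tube (in water, total 500 mL) or cephalic vein (saline or pH 6.0 NaCl/phosphate/acetate buffer). Plasma sampled at intervals; activity by disk-plate agar diffusion against E. coli MB 3804, standards in dog serum or buffer. AUC μg min/mL, mean ± SEM; BA from iv vs po AUC and urinary recovery.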

Series [4] has as its system Canis familiaris. The series can be described thus: Area under plasma concentration vs time curve observed in female mongrel dogs after, oral administration of single 15 mg/kg dose. As to conditions: dog, in vivo. Further details: dose 15 mg/kg, route oral. In kind it is ADME, organism-based, Canis lupus familiaris. An outline of the steps:
as §2

Series [5] is described as follows: Oral bioavailability in mouse. In kind it is ADME, organism-based. To be noted: in vivo. An outline of the steps: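 Male Cox mice given water and liquid diet overnight; 20 mg/kg in saline (2 mg/mL) sc or orally; urine from collection cages plus bladder contents over 2 h; activity by agar well assay with Bacillus subtilis ATCC 6633. Bioavailability from percent dose excreted in urine after oral vs parenteral dosing.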

Series [6] is described as follows: Oral bioavailability in Rhesus monkey. To be noted: in vivo. It is filed as ADME, organism-based, Macaca mulatta. An outline of the steps: as §1
The nature of series [7]: Oral bioavailability in dog (female mongrel). It is filed as ADME, organism-based, Canis lupus familiaris. To be noted: in vivo. An outline of the steps: as §2
A short description of series [8]: Dose in urine (24-h urine excretion) in female mongrel dogs after oral administration of single 15 mg/kg dose. It is filed as ADME, organism-based, Canis lupus familiaris. Further details: dose 15 mg/kg, route oral. To be noted: dog. An outline of the steps:
(§3)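 Female mongrel dogs (n=6), bladder catheter; urine collected at intervals after single 15 mg/kg iv or oral solution dose, frozen; antibiotic activity by disk-plate agar diffusion against E. coli MB 3804 with standards in pH 6.0 buffer; percent of dose recovered in urine.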

Series [9] relates to Escherichia coli. The series can be described thus: Minimum inhibitory concentration against EC14 strain Escherichia coli. It is filed as functional.
In series [10] the test system is Klebsiella aerogenes. The series can be described thus: Minimum inhibitory concentration against EB17 strain of Enterobacter aerogenes. It is filed as functional.
Series [11] has as its system Klebsiella pneumoniae. The series can be described thus: Minimum inhibitory concentration against X68 strain of Klebsiella pneumoniae. In kind it is functional.
The test system of series [12] is Salmonella. Kind of series: Minimum inhibitory concentration against X514 strain of Salmonella. In kind it is functional.
Series [13] is described as follows: Minimum inhibitory concentration against N9 strain of Shigella sonnei. It is filed as functional.
In series [14] the test system is Staphylococcus epidermidis. The series can be described thus: Minimum inhibitory concentration against 222 strain of Staphylococcus epidermidis. It is filed as functional.
Series [15] deals with Staphylococcus epidermidis. The series can be described thus: Minimum inhibitory concentration against Epil strain of Staphylococcus epidermidis. In kind it is functional.
For series [16], the system named is Staphylococcus aureus. Kind of series: Minimum inhibitory concentration against S13E strain of Staphylococcus aureus. It is filed as functional.
For series [17], the system named is Staphylococcus aureus. The series can be described thus: Minimum inhibitory concentration against V41 strain of Staphylococcus aureus. In kind it is functional.
Series [18] relates to Staphylococcus aureus. Kind of series: Minimum inhibitory concentration against X1.1 strain of Staphylococcus aureus. It is filed as functional.
Series [19] deals with Streptococcus pyogenes. Kind of series: Minimum inhibitory concentration against Streptococcus pyogenes C203. In kind it is functional.
A short description of series [20]: (§4) Minimum inhibitory concentration against sens CL strain of Haemophilus influenzae. It is filed as functional.
Series [21] in a line: (§5) Minimum inhibitory concentration against res 76 strain of Haemophilus influenzae. It is filed as functional.
A short description of series [22]: Dose in urine (24-h urine excretion) in female mongrel dogs after iv administration of single 15 mg/kg dose. In kind it is ADME, organism-based, Canis lupus familiaris. Further details: dose 15 mg/kg, route intravenous. To be noted: dog. An outline of the steps:
as §3

Series [23] relates to Staphylococcus aureus. Kind of series: Minimum inhibitory concentration against 3055 strain of Staphylococcus aureus.
The subject of series [24] is Streptococcus pyogenes. Kind of series: Minimum inhibitory concentration against C203 strain of Streptococcus pyogenes.
For series [25], the system named is Streptococcus pneumoniae. The series can be described thus: Minimum inhibitory concentration against park strain of Streptococcus pneumoniae.
The test system of series [26] is Streptococcus pneumoniae. Kind of series: Minimum inhibitory concentration against Park strain of Streptococcus pneumoniae.
For series [27], the system named is Haemophilus influenzae. The description is as §4. It is filed as functional.
The test system of series [28] is Haemophilus influenzae. Described as §5. It is filed as functional.
Series [29] relates to Mus musculus. Kind of series: Efficacy against mouse infected ip with C203 strain of Streptococcus pyogenes, administered po to 19-21-g random sex ICR mice at 1 hr and 5 hr. In kind it is functional. An outline of the steps:
(§6)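 ICR mice, random sex, 19-21 g, challenged ip with 50-500 LC50 from a frozen organism pool; compound given sc or po at 1 and 5 h after challenge, five 2-fold dose levels, eight mice per level; ED50 derived.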

Series [30] deals with Mus musculus. The series can be described thus: Efficacy against mouse infected ip with C203 strain of Streptococcus pyogenes, administered sc to 19-21-g random sex ICR mice at 1 hr and 5 hr. In kind it is functional. An outline of the steps:
as §6

Series [31] deals with Mus musculus. Kind of series: Efficacy against mouse infected ip with park strain of Streptococcus pneumoniae administered po to 19-21-g random sex ICR mice at 1 hr and 5 hr. It is filed as functional. An outline of the steps: as §6
The test system of series [32] is Mus musculus. Kind of series: Efficacy against mouse infected ip with park strain of Streptococcus pneumoniae administered sc to 19-21-g random sex ICR mice at 1 hr and 5 hr. It is filed as functional. An outline of the steps:
as §6

Series [33] deals with Mus musculus. The series can be described thus: Efficacy against mouse infected ip with 3055 strain of Staphylococcus aureus, administered po to 19-21-g random sex ICR mice at 1 hr and 5 hr. It is filed as functional. An outline of the steps:
as §6

The test system of series [34] is Mus musculus. Kind of series: Efficacy against mouse infected ip with 3055 strain of Staphylococcus aureus, administered sc to 19-21-g random sex ICR mice at 1 hr and 5 hr. It is filed as functional. An outline of the steps: as §6
The test system of series [35] is Streptococcus pneumoniae. The series can be described thus: Minimum inhibitory concentration against Park strain of Streptococcus pneumoniae. It is filed as functional.
The subject of series [36] is Streptococcus pyogenes. The series can be described thus: Minimum inhibitory concentration against C203 strain of Streptococcus pyogenes. This is another data set of the same source.

For orientation: AUC means concentration integrated over time. The bioavailability is dose-corrected exposure relative to a reference, in per cent. For orientation: ED50 means the dose that gives a 50% effect, or the effect in half of the subjects.

With `O=C(Cc1ccccc1)N[C@@H]1C(=O)N2C(C(=O)O)=C(Cl)CS[C@H]12`, the exposure (AUC) in [1] is 58300 ng·h/mL; in series [2], 8830 ng·h/mL; in series [3], 97.3 µg·h/mL; in [4], 970 µg·min/mL. Besides, the bioavailability in series [5] amounted to 37%; in series [6] it was 15.1%; in [7], 17%. Also, the dose excreted amounted to 15% in series [8] and 67% in [22]. For the same molecule, the MIC in series [9] is 8 µg/mL (≈ 22.7 µM); in series [10] it was over 128 µg/mL; in series [11], 4 µg/mL (≈ 11.3 µM); in series [12], 4 µg/mL (≈ 11.3 µM); in series [13], 64 µg/mL (≈ 181 µM); in series [14] it was 1 µg/mL (≈ 2.83 µM). Moreover, the MIC in series [15] was 2 µg/mL (≈ 5.67 µM); in series [16], 32 µg/mL (≈ 90.7 µM); in [17], 16 µg/mL (≈ 45.4 µM); in series [18], 0.5 µg/mL (≈ 1.42 µM); in series [19], 0.125 µg/mL (≈ 0.354 µM); in series [20], 1 µg/mL (≈ 2.83 µM). Besides, the MIC in [21] came to 1 µg/mL (≈ 2.83 µM); in [23], 0.5 µg/mL (≈ 1.42 µM); in series [24], 0.125 µg/mL (≈ 0.354 µM); in series [25], 0.25 µg/mL (≈ 0.709 µM); in [26], 0.125 µg/mL (≈ 0.354 µM).

The molecule `CC1=C(C(=O)O)N2C(=O)[C@@H](NC(=O)COc3ccccc3)[C@H]2SC1` showed a bioavailability in series [5] of 37%. Further, the MIC in series [9] was over 128 µg/mL; in series [10], over 128 µg/mL; in [11], over 128 µg/mL; in series [12], over 128 µg/mL; in series [13] it was over 128 µg/mL; in series [14], 4 µg/mL (≈ 11.5 µM). For the same molecule, the MIC in [15] is 16 µg/mL (≈ 45.9 µM); in series [16], over 128 µg/mL; in series [17], 32 µg/mL (≈ 91.9 µM); in series [18] it was 2 µg/mL (≈ 5.74 µM); in [19], 2 µg/mL (≈ 5.74 µM); in series [27], 16 µg/mL (≈ 45.9 µM). Further, the MIC was determined as 8 µg/mL (≈ 23 µM) in series [28] and 2 µg/mL (≈ 5.74 µM) in series [26].

In [5], `N[C@@H](C(=O)N[C@@H]1C(=O)N2C(C(=O)O)=C(Cl)CS[C@H]12)c1ccccc1` [CEFACLOR ANHYDROUS] yielded a bioavailability of 76%. Further, the MIC in [9] was determined as 1 µg/mL (≈ 2.72 µM); in [10], 16 µg/mL (≈ 43.5 µM); in series [11], 1 µg/mL (≈ 2.72 µM); in series [12] it was 0.5 µg/mL (≈ 1.36 µM); in [13] it was 4 µg/mL (≈ 10.9 µM); in series [14] it was 4 µg/mL (≈ 10.9 µM). Also, the MIC in series [15] came out at 8 µg/mL (≈ 21.8 µM); in [16], 64 µg/mL (≈ 174 µM); in series [17], 16 µg/mL (≈ 43.5 µM); in series [18] it was 1 µg/mL (≈ 2.72 µM); in series [19], 0.25 µg/mL (≈ 0.68 µM); in series [20], 1 µg/mL (≈ 2.72 µM). Also, the MIC was 2 µg/mL (≈ 5.44 µM) in series [21]; 0.5 µg/mL (≈ 1.36 µM) in series [35]; 1 µg/mL (≈ 2.72 µM) in series [23]; 0.25 µg/mL (≈ 0.68 µM) in series [36]; 2 µg/mL (≈ 5.44 µM) in series [25]. Further, the ED50 in [29] worked out at 1.25 mg/kg; in [30] it was 1.25 mg/kg; in series [31] it was 10.7 mg/kg; in [32], 11.5 mg/kg; in [33], 1.36 mg/kg; in [34], 1.32 mg/kg.
